Sampled rows, rich in hits. Any-hit rate of the full collection: about 2.6%.
SENP1 FRET inh = human SENP1 catalytic domain inhibitors, primary screen, biochemical, FRET, uHTS; Sentrin-specific protease 1 (Homo sapiens), Q9P0U3; recombinant SENP1 catalytic domain, CyPet-SUMO1-YPet FRET cleavage; inhibition, % at 10 µM; actives 0.21% (n = 360,000);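 active means inhibition at least 30% at 10 µM, raw YFP signal under a set limit, fluorescence ratio 0.5 to 1.5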;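 further: 0% = enzyme with DMSO and 100% = no enzyme wells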
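system = hSENP1 catalytic domain, recombinant | reagent = SFCypet-SUMO1-SFYpet substrate at 25 nM | doses = one dose per compound, 10 µM, 0.5% DMSO | incubation = enzyme reaction for 50 min at room temperature, dark | measured by = FRET, CFP and YFP emission | controls = no-enzyme low, enzyme-DMSO high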
SENP8 block-1 = SENP8 protease inhibitors, primary screen, biochemical, luminescence; actives 1.2% (n = 330,000); Sentrin-specific protease 8 (Homo sapiens), Q96LD8; purified SENP8, Z-RLRGG-aminoluciferin cleavage; inhibition, % at 10 µM; in the data active means inhibition above about 50%
SENP7 block = SENP7 protease inhibitors, primary screen, biochemical, luminescence, uHTS; recombinant SENP7, Z-RLRGG-aminoluciferin luminescence, 40 min; inhibition, % at 5 µM; actives 1.5% (n = 330,000);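 active means inhibition above about 50% at the single test dose, limit read from the data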;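 further: plate controls were DMSO with enzyme for no effect and no enzyme buffer wells for full effect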
Target sequence (Q9BQF6 706-1050 limits assumed): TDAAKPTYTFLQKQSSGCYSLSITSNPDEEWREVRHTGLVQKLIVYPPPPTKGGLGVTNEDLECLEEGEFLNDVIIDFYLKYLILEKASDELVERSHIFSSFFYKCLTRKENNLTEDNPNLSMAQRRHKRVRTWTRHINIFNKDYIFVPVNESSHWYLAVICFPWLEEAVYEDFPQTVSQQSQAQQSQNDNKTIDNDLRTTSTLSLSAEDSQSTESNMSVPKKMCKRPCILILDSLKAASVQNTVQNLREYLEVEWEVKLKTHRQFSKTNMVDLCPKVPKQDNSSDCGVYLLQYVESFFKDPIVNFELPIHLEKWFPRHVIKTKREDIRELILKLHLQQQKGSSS
SENP6 block = SENP6 protease inhibitors, primary screen, biochemical, luminescence, uHTS; Sentrin-specific protease 6 (Homo sapiens), Q9GZR1; Recombinant SENP6 catalytic domain, aminoluciferin luminescence; inhibition, % at 10 µM; actives 1.8% (n = 330,000); AID 2599, 2010;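 active means inhibition above about 50% at the single tested dose, limit read from the data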;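 further: plate controls were DMSO wells with enzyme for no effect and DMSO wells lacking enzyme for full effect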
Platelet DG rel = inhibitors of platelet dense granule secretion, primary screen, cell-based, MLPCN, human platelets; human platelet-rich plasma, SFLLRN dense granule ATP release, luminescence; inhibition, %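 (compounds screened at 7.5 µM in platelet-rich plasma)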; actives 0.22% (n = 300,000); AID 1663, 2009;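 active means mean replicate score, as percent of positive control, at or above 50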
SENP8 block-2 = human SENP8 protease inhibitors, primary screen, biochemical, fluorescence, Nedd8 protein substrate, uHTS. recombinant SENP8. AID 602440, 2012. inhibition, % at 20 µM. Sentrin-specific protease 8 (Homo sapiens), Q96LD8. actives 0.64% (n = 360,000); in the data active means inhibition mostly above about 40%, no sharp cut-off; inactive means mostly below about 27%
SENP8 confirm = SENP8 protease inhibitors, retest, confirmation, biochemical, luminescence, single concentration; actives 40% (n = 6,200); Recombinant SENP8, Z-RLRGG-aminoluciferin luminescence, 60 min; AID 488912, 2010; shares compounds with SENP7 block; inhibition, % at 12.5 µM;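 active means mean inhibition across replicates above about 50%, limit read from the data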
SENP6 confirm = SENP6 protease inhibitors, confirmation, biochemical, luminescence, single concentration; shares compounds with SENP7 block; recombinant SENP6, Z-RLRGG-aminoluciferin luminescence; inhibition, % at 12.5 µM; actives 58% (n = 6,200)
SENP7 conf = SENP7 protease inhibitors, retest, confirmation, biochemical, luminescence, single concentration. inhibition, % at 12.5 µM. recombinant SENP7, Z-RLRGG-aminoluciferin luminescence, 40 min. AID 488917, 2010. shares compounds with SENP7 block. actives 69% (n = 6,200)
Casp3 select = caspase-3 protease inhibitors, confirmation, selectivity assay for SENP inhibitor project, biochemical, single concentration; shares compounds with SENP7 block; inhibition, % at 12.5 µM; AID 488918, 2010; actives 60% (n = 6,200); purified caspase-3, Z-DEVD-aminoluciferin luminescence, 60 min;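 active means mean inhibition above about 50%, limit read from the data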;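 further: plate controls were enzyme with DMSO for no effect and wells without caspase-3 for full effect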
Target sequence (P42574 28-227 limits assumed): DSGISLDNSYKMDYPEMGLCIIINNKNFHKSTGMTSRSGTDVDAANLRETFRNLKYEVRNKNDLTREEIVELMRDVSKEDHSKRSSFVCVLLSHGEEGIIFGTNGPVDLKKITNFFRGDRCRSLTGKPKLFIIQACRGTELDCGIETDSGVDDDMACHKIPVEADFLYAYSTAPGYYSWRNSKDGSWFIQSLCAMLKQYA
SENP luc ctr = counter-screen for SENP inhibitors: luminescence interference | shares compounds with SENP7 block | Pre-incubated SENP8/Z-RLRGG-aminoluciferin, luciferase luminescence interference | inhibition, % at 12.5 µM | actives 39% (n = 6,200);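 active means mean inhibition above about 50% when retested at one dose, limit read from the data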;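 further: plate controls were DMSO wells with completed reaction for no effect and substrate without enzyme for full effect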
Numbers without * were called inactive; . = not tested or not shown.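 How the source made its calls, unless noted: active means mean inhibition above about 50% in the one-dose retest (limit read from the data); inactive means the rest.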

SMILES | SENP1 FRET inh | SENP8 block-1 | SENP7 block | SENP6 block | Platelet DG rel | SENP8 block-2 | SENP8 confirm | SENP6 confirm | SENP7 conf | Casp3 select | SENP luc ctr
N/C(=N\OC(=O)c1ccc(Cl)c(Cl)c1)c1ccccn1 | -2 | 68* | 95* | 85* | 12 | 4 | 36 | 47 | 65* | 82* | 59*
Brc1ccc(-c2cn3nc4c(nc3n2)CCCC4)cc1 | -15 | 74* | 20 | 70* | -1 | -406 | 38 | 66* | 60* | 43 | 10
CCCC(=O)N1CCCC(C(=O)c2cccc(OC(C)C)c2)C1 (stereo not given) | -1 | . | . | . | -10 | 15 | . | . | . | . | .
Cc1ccc(S(=O)(=O)Oc2cccc(/C=N/Nc3ccc(C(=O)O)cc3)c2)cc1 | -2 | 88* | 62* | -5 | -1 | -140 | 14 | 96* | 101* | 18 | 90*
COC(=O)C1=CN(Cc2ccc(OC)cc2)C=C(C(=O)OC)C1c1cccs1 | -23 | 7 | -1 | -10 | 3 | -384 | . | . | . | . | .
Cc1ccc(-c2csc3ncn(CC(=O)O)c(=O)c23)cc1C | 1 | 6 | -2 | -6 | -1 | 13 | . | . | . | . | .
CC(/C=N/N1CCN(c2ccccc2)CC1)=C\c1ccco1 | 1 | 95* | 98* | 96* | 24 | 16 | 10 | 87* | 91* | 71* | 17
Cc1ccc(C(=O)ONc2ccc(N=O)cc2)cc1 | 4 | 98* | 100* | 96* | 59* | 26 | 30 | 101* | 104* | 90* | 31
O=C(Nc1ccc(C#Cc2ccccc2)cc1)C1CC1 | 1 | 26 | 68* | 47 | -1 | 8 | 9 | 40 | 64* | 26 | 5
CCC(=O)Nc1ccc(Br)cn1 | 0 | 0 | 8 | 1 | -2 | 5 | . | . | . | . | .
O=C(c1cccc(S(=O)(=O)NCc2ccccc2)c1)N1CCN(c2ccccc2Cl)CC1 | 3 | . | . | . | . | 7 | . | . | . | . | .
NNC(=O)c1cccc(COc2ccccc2Br)c1 | -1 | -2 | 14 | 6 | 5 | 24 | . | . | . | . | .
CN(CC(=O)Nc1cc(Cl)ccc1C#N)C1CCS(=O)(=O)C1 (stereo not given) | -4 | -11 | -1 | -10 | . | -7 | . | . | . | . | .
Cc1ccc(C(=O)N2CCc3ccccc32)o1 | 1 | 88* | 91* | 91* | 20 | 7 | 91* | 91* | 98* | 95* | 89*
COc1ccc(C(=O)O/N=C(\N)c2ccc(OC)c(OC)c2)cc1 | 1 | 23 | 81* | 64* | 1 | 7 | 27 | 17 | 61* | 42 | 11
Cc1c(C=O)c(Cl)n(C)c(=O)c1C#N | -101 | 41 | 74* | 2 | -2 | -46 | 17 | 22 | 9 | 2 | 2
O=C(/C=C/c1ccc2c(c1)OCO2)c1ccc[nH]1 | -38 | 59* | 78* | 77* | 16 | -422 | 73* | 64* | 91* | 41 | 69*
Cc1cnc(NC(=O)c2cc3ccccc3o2)s1 | -2 | 55* | 75* | 68* | 9 | -18 | 38 | 31 | 61* | 51* | 36
Cc1cc(C)c(C#N)c(Nc2cccc(C)c2C)n1 | 2 | 2 | -1 | -37 | 5 | -190 | . | . | . | . | .
Cc1noc(C)c1C(=O)Nc1ccc(F)c(F)c1 | 0 | -7 | -2 | 4 | -21 | 20 | . | . | . | . | .
Brc1ccc(-c2nc(-c3ccncc3)no2)cc1 | 1 | 13 | 73* | 7 | 0 | 22 | -9 | -2 | 19 | 23 | -1
NC(=O)c1ccsc1NC(=O)CCc1ccccc1 | -7 | -4 | 14 | 19 | -2 | 12 | . | . | . | . | .
O=C(O)c1cccc(Nc2ncnc3ccccc23)c1 | 0 | 59* | -3 | 68* | 3 | -6 | 70* | 64* | 85* | 36 | 68*
Brc1ccc(N=NNc2ccccc2)cc1 | 0 | 12 | 20 | 51* | -3 | 38 | 68* | 74* | 88* | 28 | 46
O=C(COc1cc(O)c2c(=O)c3ccccc3oc2c1)OCc1ccccc1 | -1 | 4 | -1 | 9 | -1 | 14 | . | . | . | . | .
SMILES | SENP1 FRET inh | SENP8 block-1 | SENP7 block | SENP6 block | Platelet DG rel | SENP8 block-2 | SENP8 confirm | SENP6 confirm | SENP7 conf | Casp3 select | SENP luc ctr
CCOc1ccc(C(=O)Nc2nnc(S(=O)(=O)Nc3ccccc3C)s2)cc1 | 1 | -10 | 9 | -6 | 1 | -176 | . | . | . | . | .
Cc1nnc(-c2ccccc2)o1 | 1 | 9 | -7 | -10 | -1 | 4 | . | . | . | . | .
Cc1cccc(/C(N)=N/OC(=O)c2ccncc2)c1 | 3 | 75* | 92* | 89* | 1 | 17 | 79* | 84* | 96* | 92* | 80*
CCCCCCN1C[C@@H](n2cc(COC(=O)c3ccccc3)nn2)[C@H](O)C[C@@H]1c1ccc(OC)cc1 | -1 | . | . | . | . | 4 | . | . | . | . | .
c1ccc(-c2ccc(-n3ccnc3)cc2)cc1 | 2 | 36 | 6 | 53* | 3 | -7 | 40 | 33 | 72* | 56* | 63*
COC(=O)c1c(-c2ccc(F)cc2)csc1NC(=O)c1ccco1 | -2 | -11 | -4 | -3 | 12 | -496 | . | . | . | . | .
C=CCNc1nc2ccccc2c(=O)[nH]1 | 0 | -1 | -4 | 10 | 8 | -324 | . | . | . | . | .

Bioassay records as filed in PubChem BioAssay.
